# RanGTP-Impb inh = inhibitors of RanGTP-importin-beta interaction, primary screen, biochemical, FRET, CFP-Ran, YFP-importin-beta, homogeneous. Ran GTPase (GTP-bound) - importin-beta complex. cell-free CFP-Ran/YFP-importin-beta FRET ratio. inhibition, % (concentration not given with the values). actives 1.1% (n = 300,000). AID 2216, 2009;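 active = more than half of the replicate wells show a fall in the fluorescence ratio signal beyond about 16%, limit read from the data, passing the limit was not always enough; inconclusive = exactly half of the replicate wells pass the set limit; inactive = fewer than half of replicates pass the limit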;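 also: 0% = DMSO wells and 100% = Ran loaded with GDP instead of GTP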
# Runt-CBFb FRET = inhibitors of RUNX1 Runt–CBFb binding, primary screen, biochemical, FRET, Cerulean-Runt, Venus-CBFb, uHTS | inhibition, % at 20 µM | AID 1496, 2009 | Cerulean-Runt/Venus-CBFb FRET ratio 530/480, 1 h | actives 0.46% (n = 220,000);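 active = inhibition over about 50% at 20 µM in the single-dose screen, limit read from the data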;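 also: 0% = DMSO wells and 100% = excess unlabeled CBFb competitor control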
#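 test system = Cerulean-tagged RUNX1 Runt domain (FRET donor) fusion protein | reagent = Venus-CBFb binding partner, 100 nM | incubation = protein complex preformed 1 h, compound exposure 1 h, room temperature, dark | detection = FRET fluorescence | read-out basis = loss of energy transfer signal | controls = 5 µM unlabeled CBFb as full-inhibition high control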
# Runt-SMMHC FRET = inhibitors of RUNX1 Runt–CBFb-SMMHC binding, primary screen, biochemical, FRET, Cerulean-Runt, Venus-CBFb-SMMHC, uHTS; Runt-related transcription factor 1 (Homo sapiens) + Core-binding factor subunit beta …; Cerulean-Runt/Venus-CBFb-SMMHC FRET ratio 530/480, 1 h; inhibition, % at 20 µM; actives 0.74% (n = 220,000); AID 1434, 2008;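 active = mean inhibition across duplicate retests at 20 µM reaching about 50%, limit read from the data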;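 also: 0% = DMSO wells and 100% = wells with excess untagged CBFb-SMMHC; inhibitors lower the FRET ratio by blocking Runt binding to CBFb-SMMHC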
# LANA-H2B inh = blockers of LANA interaction with H2A/H2B – biochemical, FP readout, HTS, primary screen; actives 0.6% (n = 320,000); Protein LANA1 (Human herpesvirus 8 type P (isolate GK18)), Q9QR71; cell-free LANA-H2A/H2B peptide, fluorescence polarization; inhibition, % (no concentration beside the values); in the data active = inhibition mostly above about 10%, no sharp cut-off; inactive = mostly below about 6.7%
# EBV gp42 inh = Epstein-Barr virus gp42 inhibitors, primary screen, biochemical, uHTS, fluorescence polarization; AID 1085, 2008; actives 0.42% (n = 220,000); inhibition, % (tested at 21.74 µM); Glycoprotein 42 (Epstein-Barr virus (strain AG876)), Q1HVG2; Fluorescence polarization binding assay, mP read-out; in the data active = inhibition above about 50%
# MEX-5 binding = MEX-5 zinc finger RNA-binding disruptors – biochemical, C. elegans, fluorescence polarization, MLPCN library, primary screen. MEX-5/FITC-TCR2 RNA binding; active compounds read low. activity score (negative = inhibition of binding), % at 10 µM. actives 0.38% (n = 300,000);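 active = inhibition past about -25% in most replicates, and total fluorescence under double the plate's negative control median, limit read from the data; inconclusive = replicates evenly split on the limit, or fluorescence at least double controls; inactive = too little inhibition in most replicates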;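 also: 0% = DMSO and -100% = 5 µM competing unlabeled TCR2 RNA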
# An asterisk follows results filed as active; ? = inconclusive; nt = no result given; + = active, no number. Rows were chosen to be rich in hits. Some 2.4% of all compounds tested hit in one or more screens of this group.
SMILES,RanGTP-Impb inh,Runt-CBFb FRET,Runt-SMMHC FRET,LANA-H2B inh,EBV gp42 inh,MEX-5 binding
O=C(O)c1cc(Cl)c2c(c1)[C@@H]1C=CC[C@@H]1[C@H](c1ccc(S(=O)(=O)N3CCOCC3)cc1)N2,-3.1,8.1,-4.8,-0.5,-11.2,-25.7*
Cc1noc(C)c1NC(=O)Nc1ccc2c(c1)C(=O)N([C@H](C)CO)C[C@H](C)[C@H](CN(C)C)O2,nt,nt,nt,46.2*,nt,nt
CN(C(=O)CCNC(=O)Cn1cnc2ccccc2c1=O)c1ccccc1F,10.2,nt,nt,0.5,nt,1.4
COc1ccc(OC)c(C2C3=C(CCCC3=O)Nc3c2c(=O)n(C)c(=O)n3C)c1 (configuration not stated),2.8,33.1,72.7*,-2.2,-40.1,0.7
CCOc1cc(C2C3=C(CCCC3=O)N(CCC(=O)O)C3=C2C(=O)CCC3)ccc1OS(=O)(=O)c1ccc(C)cc1,104.0*,25.5,nt,-9.9,9.5,-3.1
CCN1C(=O)/C(=C/N2CCc3ccccc32)SC1=S,27.8*,-72.2,61.6,7.5,-41.4,-11.3
COc1ccc2ccccc2c1C1CC(=O)N2CN(C3CCCCC3)CSC2=C1C#N (configuration not stated),1.1,7.0,9.7,0.7,-26.6,-1.3
CCn1cc(C(=O)NC(=S)Nc2cccc(O)c2)cn1,0.4,1.3,-4.9,-0.1,6.4,0.8
Cc1ccc2nsnc2c1NC(=O)COc1ccccc1,0.4,-0.3,-6.6,0.7,13.2,-1.3
N=c1c(C(=O)NC2CCCCC2)cc2c(=O)n3ccccc3nc2n1Cc1ccc(F)cc1,159.0*,nt,nt,15.9,nt,?
COc1ccccc1N1C(=O)C2C(C(=O)c3ccccc3)=NN(c3ccccc3)C2C1=O (configuration not stated),-136.4,-132.6,80.2,-1.8,72.2*,-16.3
CCCNc1nc2nc3ccccn3c(=O)c2cc1C(=O)NCCN1CCOCC1,130.8*,nt,nt,6.7,nt,-4.1
O=C(O)c1nn(CCOc2cccc(Br)c2)c(=O)c2ccccc12,1.2,nt,nt,2.4,nt,-3.0
Cc1ccc(NC(=O)Cn2ccnc2)cc1C,1.6,nt,nt,-0.5,nt,-1.6
COC(=O)C1=CO[C@@H](C)[C@H]2CN3CCc4c([nH]c5ccccc45)[C@@H]3C[C@H]12,nt,nt,nt,-2.8,nt,nt
Cn1c(=O)oc2cc(S(=O)(=O)NCCC(=O)N3CCN(c4ccccc4)CC3)ccc21,-1.0,nt,nt,2.0,nt,-1.5
CCC(c1nnc(SCC(=O)Nc2ccc(C(=O)Nc3ccccc3OC)cc2)o1)N(C)C (configuration not stated),0.6,-1.0,-5.3,-5.6,-6.7,-3.7
Cc1ccc(S(=O)(=O)c2cc3c(=O)n4cccc(C)c4nc3n(CC3CCCO3)c2=N)cc1C (configuration not stated),136.6*,65.8*,88.1*,-2.5,-5.8,-4.0
Cc1ccc(C(NC(=O)C2CCCCC2)c2c(O)ccc3ccccc23)cc1 (configuration not stated),5.0,2.8,-0.8,2.6,59.8*,2.2
O=C(C1=C(O)C(=O)N(CCN2CCOCC2)C1c1ccc(F)cc1)c1cccs1 (configuration not stated),?,nt,nt,2.0,nt,-0.9
CC(=O)c1c(N2CCN(c3ccccn3)CC2)nc(=S)n(-c2ccccc2)c1C,57.0*,93.1*,98.8*,5.0,-3.6,-2.9
CCCCN1C(=O)C(=O)c2cc(Cl)ccc21,nt,nt,nt,+,nt,nt
N#Cc1c(N)n(CCc2ccc(F)cc2)c2nc3ccccc3nc12,44.4*,93.3*,77.1*,6.1,-1.8,-8.7
